Screening results as filed in PubChem.
An excerpt weighted towards active compounds, which were near 4.9% of everything screened.
STAT1 inh = inhibitors of IFN-gamma induced STAT1 signaling; NIH 3T3 STAT1-luciferase reporter, luminescence; inhibition, % at 5.5 µM; actives 0.35% (n = 200,000); AID 920;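 active = inhibition above a set limit, the mean inhibition across all tested compounds plus 3 SD, cut at about 34% in these data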;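 note: 0% = IFN-gamma with DMSO and 100% = IFN-gamma with 300 µM nifuroxazide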
STAT3 inh-1 = reduces IL-6 driven STAT3 reporter signal; U3A cells, IL-6 STAT3-luciferase reporter, luminescence; host cell line lacks STAT1; inhibition, % at 5.5 µM; actives 0.89% (n = 190,000);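 active = inhibition above the mean inhibition across all screened compounds plus 3 SD, cut at about 44% in these data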;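 note: 0% = DMSO only wells and 100% = 100 µM nifuroxazide control wells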
STAT3 activator = STAT3 signaling activation | actives 0.91% (n = 190,000) | U3A cells, IL-6 STAT3-luciferase reporter, luminescence; 100% = signal with IL-6 EC80 alone | activation (% of control), % at 5.6 µM;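 active = activation above the screen-wide mean of compound activation plus 3 SD, cut at about 130% in these data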;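 note: 0% = background luminescence of wells with medium and substrate only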
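Test system: Human STAT1-deficient U3A cells with stable STAT3-luciferase reporter | Also added: Interleukin-6, 33 ng/mL | Timing: Compound pre-incubation 1 h before IL-6, then 6 h stimulation at 37 °C | Technique: Luciferase reporter luminescence | Read-out: Percent of IL-6-only median luminescence | Benchmarks: IL-6-only wells as 100% reference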
STAT1 act = increases IFN-gamma driven STAT1 reporter signal; activation (% of control), % at 5.5 µM; NIH 3T3 STAT1-luciferase reporter, luminescence; 100% = IFN-gamma alone, no compound; actives 2.6% (n = 200,000);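 active = activation above the screen-wide mean activation plus 3 SD, cut at about 130% in these data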;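 note: raw ratio to IFN-gamma control signal so 100% means no change and 0% no light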
NF-kB expr up = NF-kB expression increase, human neuronal cells; fold change at 12.5 µM; actives 1.6% (n = 190,000); NF-kB reporter expression; active compounds read high; in the data active = fold change above about 3.3
APP 5'UTR act = activates APP 5'UTR luciferase reporter; SH-SY5Y APP 5'UTR luciferase reporter, luminescence; zero percent = DMSO vehicle wells; activation, % at 2 µM; actives 1% (n = 190,000); AID 1276;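 active = activation above a set limit, based on mean plus 3 SD of controls, cut at about 140% in these data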
STAT3 inh-2 = confirmation of STAT3 signaling inhibitors; shares compounds with STAT3 inh-1; actives 45% (n = 1,200); AID 1265; inhibition, % at 5.7 µM; U3A cells, IL-6 STAT3 luciferase reporter, luminescence; cell line lacks STAT1;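 active = inhibition above the hit cutoff computed for the primary STAT3 screen, cut at about 44% in these data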;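 note: 0% = IL-6 plus DMSO and 100% = IL-6 plus nifuroxazide control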
NFkB inh 2 = inhibits NF-kappaB, counter-screen to STAT3 inhibitors | inhibition, % at 5.7 µM | AID 1308 | HEK293T NF-kB luciferase reporter, TNF-alpha induced | shares compounds with STAT3 inh-1 | actives 36% (n = 1,200);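 active = inhibition above the mean of solvent-only control wells plus 3 SD, cutoff set per campaign, cut at about 13% in these data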;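 note: 0% = TNF-alpha with DMSO and 100% = TNF-alpha with MG high control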
STAT1 inh STAT3c = STAT1 inhibition in STAT3 inhibitor counter-screen; shares compounds with STAT3 inh-1; NIH 3T3 STAT1-luciferase reporter, IFN-gamma induced, luminescence; inhibition, % at 5.7 µM; actives 27% (n = 1,200); AID 1317;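 active = inhibition above the mean plus 3 SD of solvent-only control wells, limit set per screening run, cut at about 16% in these data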;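 note: 0% = DMSO with IFN-gamma and 100% = nifuroxazide control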
An asterisk follows results filed as active; . = no result given.

SMILES	STAT1 inh	STAT3 inh-1	STAT3 activator	STAT1 act	NF-kB expr up	APP 5'UTR act	STAT3 inh-2	NFkB inh 2	STAT1 inh STAT3c
COC(=O)c1sccc1NC(=S)Nc1ccc(F)cc1	11	12	92	90	1.2	-3	.	.	.
O=C(O)COc1ccc(-c2nccc(-c3ccccn3)n2)cc1	15	47*	64	86	0.53	-63	38	15*	0
Cc1ccc(CSCCNC(=O)/C=C/c2ccccc2Cl)cc1	-2	5	103	102	1.1	6	.	.	.
O=C(Nc1ccn(Cc2ccccc2F)n1)c1ccc(COc2ccccc2Cl)cc1	-3	46*	64	102	0.65	-13	46*	7	5
COc1cc(/C=N/Nc2ccc(C(F)(F)F)cn2)cc(OC)c1O	0	48*	63	100	0.94	-6	27	0	-3
O=C(NCc1cccnc1)c1cc(Cl)ccc1[N+](=O)[O-]	6	20	82	95	1.4	14	.	.	.
COc1ccc(Nc2ncc(C(=O)N3CCN(Cc4ccccc4)CC3)c3ccccc23)cc1	-5	4	100	104	0.49	-8	.	.	.
Cc1ccc2[nH]c3c(c2c1)CC/C(=C/c1ccccc1)C3=O	-22	11	91	120	1.5	-3	.	.	.
CCCCc1ccc(NC(=O)c2cnccn2)cc1	26	62*	48	75	5.8*	174*	29	-23	-66
Cc1nnc(SCC(=O)c2ccc(Cl)cc2)n(N)c1=O	-30	-1	107	126	3.1	72	.	.	.
COc1ccc(OCC(=O)N2CCc3c([nH]c4ccccc34)C2c2ccccn2)cc1 (centres undefined)	3	16	90	95	0.87	20	.	.	.
CCCCN(C)C1CCN(C(=S)Nc2cccc(SC)c2)CC1	-6	1	110	105	0.89	4	.	.	.
Cc1ccc(OCC(=O)N2CCCc3ccccc32)cc1	-10	9	95	109	1.3	30	.	.	.
CCOC(=O)c1[nH]c(C)c(C(=O)Nc2ccc3c(c2)OCCO3)c1C	-1	14	93	101	1.2	28	.	.	.
CN(C)c1ccc(-c2nc3ccccc3n2C)cc1	29	77*	35	74	2.1	97	25	6	-66
O=C(/C=C/c1ccc(S(=O)(=O)N2CCOCC2)cc1)NC(=S)Nc1ccc(Cl)cc1Cl	-4	-3	106	101	0.92	-1	.	.	.
CC(=O)Oc1ccc(Oc2ccc(-c3noc(C)n3)cc2)cc1	-13	13	92	112	5.7*	25	.	.	.
O=C(/C=C/Nc1ccccc1)c1ccccc1	33	67*	46	70	9.1*	172*	36	-5	-57
CCc1nnc(NC(=O)c2ccc(-c3ccc([N+](=O)[O-])cc3Cl)o2)s1	1	10	94	98	1.1	-21	.	.	.
Oc1cccc(-c2nc3ccccc3s2)c1	-3	74*	42	103	9*	116	37	13*	-12
COc1ccccc1N1CCN(c2ccc(-c3ccccc3)nn2)CC1	-15	67*	47	112	6.6*	-90	41	18*	-65
Cc1nc(N)sc1-c1csc(N(C)c2ccc(O)cc2)n1	-9	0	106	108	0.52	64	.	.	.
O=C(N/N=C/c1ccc2c(c1)OCO2)c1cc(-c2ccccc2)nc2ccccc12	6	8	93	94	1.3	-5	.	.	.
CCOc1ccccc1-c1nc2c(C(C)(C)C)nn(C)c2c(=O)[nH]1	-8	2	101	106	1.2	-2	.	.	.
